In ChEMBL document CHEMBL1140471, “Inhibitors of NF-kappaB derived from thalidomide” (Bioorg Med Chem Lett, 2007) one finds IC50 data, which are given here for 24 molecules.

Molecules are shown by their SMILES.

By IC50 is commonly meant the concentration needed to halve the response being measured.

A short description of this assay: Inhibition of IL-1-alpha-induced NF-kappaB activation in HeLa cells assessed as blocking of p50/p65 nuclear translocation. The assay is classed as cell-based. To be noted: Homo sapiens. The essentials:
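HeLa cells stimulated with IL-1α (5 ng/ml) with or without compound for 30 min, then fixed and immunostained for p65 with Hoechst nuclear counterstain. Plates were scanned by fluorescence imaging microscopy. IC50 = concentration reducing nuclear minus cytoplasmic p65 fluorescence by 50%.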
For the molecule `COC(=O)c1ccc2c(c1)C(=O)N(c1c(C(C)C)cccc1C(C)C)C2=O`, the half-inhibitory concentration (IC50) was over 50 µM.

Regarding `CC(C)c1cccc(C(C)C)c1N1C(=O)c2ccc(OS(N)(=O)=O)cc2C1=O`, the IC50 is over 50 µM.

As for `CC(=O)Nc1ccc2c(c1)C(=O)N(c1c(C(C)C)cccc1C(C)C)C2=O`, the half-inhibitory concentration (IC50) was over 50 µM.

With `CC(C)c1ccccc1N1C(=O)c2ccc(O)cc2C1=O`, the IC50 was over 50 µM.

Take `CC(C)c1cccc(C(C)C)c1N1C(=O)c2ccc(C(=O)O)cc2C1=O`: the IC50 is over 50 µM.

Consider `CC(C)(C)c1ccccc1N1C(=O)c2ccc(O)cc2C1=O`, for which the IC50 is over 50 µM.

Regarding `CCCc1ccccc1N1C(=O)c2ccc(O)cc2C1=O`, the half-inhibitory concentration (IC50) was over 50 µM.

With `O=C1c2ccc(O)cc2C(=O)N1c1c(Br)cccc1Br`, the 50% inhibitory concentration (IC50) was 0.43 µM.

`Cc1ccc2c(c1)C(=O)N(c1c(C(C)C)cccc1C(C)C)C2=O`: the IC50 was over 50 µM.

For `O=C1c2ccc(O)cc2C(=O)N1c1c(F)cccc1F`, the half-inhibitory concentration (IC50) is over 50 µM.

Take `O=C1c2ccc(O)cc2C(=O)N1c1c(Cl)cccc1Cl`: the IC50 is over 50 µM.

As to `CC(C)c1cccc(C(C)C)c1N1C(=O)c2ccc(O)cc2C1=O`, the IC50 was 0.53 µM.

On to `CC(C)c1cccc(C(C)C)c1N1C(=O)c2ccc(Cl)cc2C1=O`, for which the concentration for half-maximal inhibition (IC50) is over 50 µM.

As for `Cc1cccc(C)c1N1C(=O)c2ccc(O)cc2C1=O`, the IC50 was over 50 µM.

Regarding `CC(C)c1cccc(C(C)C)c1N1C(=O)c2cccc(O)c2C1=O`, the 50% inhibitory concentration (IC50) amounted to 4.95 µM.

For `CCc1cccc(CC)c1N1C(=O)c2ccc(O)cc2C1=O`, the half-maximal inhibitory concentration (IC50) is over 50 µM.

Regarding `CC(C)c1cccc(C(C)C)c1N1C(=O)c2ccccc2C1=O`, the IC50 is over 50 µM.

As to `CC(C)c1cccc(C(C)C)c1N1C(=O)c2cccc(N)c2C1=O`, the half-maximal inhibitory concentration (IC50) is over 50 µM.

Regarding `CC(C)c1cccc(C(C)C)c1N1C(=O)c2ccc(N)cc2C1=O`, the IC50 was 29.5 µM.

In the case of `CC(C)c1cccc(C(C)C)c1N1C(=O)c2cccc([N+](=O)[O-])c2C1=O`, the IC50 was over 50 µM.

As for `CC(C)c1cccc(C(C)C)c1N1C(=O)c2ccc([N+](=O)[O-])cc2C1=O`, the IC50 is over 50 µM.

With `CC(C)(C)c1ccc(S(=O)(=O)/C=C/C#N)cc1` [BAY-11-7085], the concentration for half-maximal inhibition (IC50) was 0.1 µM.

As to `Nc1cccc2c1C(=O)N(C1CCC(=O)NC1=O)C2=O` (centres undefined) [POMALIDOMIDE], the half-inhibitory concentration (IC50) worked out at 1.27 µM.

In the case of `O=C1CCC(N2C(=O)c3ccccc3C2=O)C(=O)N1` (centres undefined) [THALIDOMIDE], the IC50 was determined as 2.04 µM.
